This note sets out measurements from ChEMBL document CHEMBL1150326 (Bioorg Med Chem, 2008).

In series [1] the test system is MX1. The experiment in a line: Cytotoxicity against human MX1 cells after 72 hrs by SRB assay. It is filed as functional, cell-based. The following applies: MX1, 72 h. The procedure, abridged:
(§1)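 Solid tumour cells (breast MX-1, colon HCT116) exposed for 72 h. Growth measured by SRB assay. IC50 obtained by median-effect plot from six or seven concentrations, in duplicate or triplicate.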
(The SRB assay estimates cell density from bound dye.)

The test system of series [2] is CCRF-CEM. As to the kind of experiment: Selectivity ratio of IC50 for vinblastine-resistant human CCRF-CEM cells to IC50 for human CCRF-CEM cells. It is filed as functional. The procedure, abridged:
(§2)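 Fold resistance: IC50 in the taxol- or vinblastine-resistant CCRF-CEM subline divided by the IC50 in parent CCRF-CEM.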

Series [3] is described as follows: Cytotoxicity against human H1299 cells. It is filed as functional, cell-based. As to conditions: NCI-H1299.
Series [4] has as its system Mus musculus. As to the kind of experiment: Toxicity against human U87 MG cells xenografted mouse assessed as body weight loss at 100 mg/kg, iv administered in Q2D x 5 schedule. On the set-up: dose 100 mg/kg, route intravenous. It is filed as organism-based, U-87MG ATCC. As to conditions: in vivo. Put shortly:
(§3)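 Nude nu/nu male mice (8 weeks or older, 22 g or more) carrying xenografts, given i.v. tail-vein injections in DMSO/Tween 80/saline vehicle, n = 3. Host toxicity taken as body weight change from the initial pretreatment weight, tracked through and after dosing.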
For orientation: A xenograft is tissue or cells of one species grown in another, often human tumour cells in immunodeficient mice.

The test system of series [5] is CCRF-CEM. The experiment in a line: Cytotoxicity against vinblastine-resistant human CCRF-CEM cells after 72 hrs by XTT assay. It is filed as functional, cell-based. Put shortly: (§4)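 Leukaemic CCRF-CEM cells and their taxol- and vinblastine-resistant sublines exposed for 72 h. XTT assay read at 450 and 630 nm after 6 h with phenazine methosulfate-XTT at 37 °C. IC50 obtained by the median-effect principle from six or seven concentrations, in duplicate or triplicate.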
(In general: Formazan colour is commonly taken as a measure of viable cells.)

The test system of series [6] is MX1. As to the kind of experiment: Antitumor activity in human MX1 cells xenografted mouse assessed as complete tumor remission at 100 mg/kg, iv administered in Q2D x 5 schedule. It is filed as functional, organism-based. Set-up: dose 100 mg/kg.
The subject of series [7] is Mus musculus. The experiment in a line: Toxicity against human MX1 cells xenografted mouse assessed as body weight loss at 100 mg/kg, iv administered in Q2D x 5 schedule. It is filed as organism-based. Set-up: dose 100 mg/kg, route intravenous. As to conditions: in vivo. The procedure, abridged: as §3
Series [8] can be described thus: Chemical stability assessed as half life at 1 mg in DMSO/Tween 80/normal saline solution. It is filed as physicochemical. Put shortly: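 1 mg of compound held in i.v. vehicle (DMSO/Tween 80/normal saline, 0.5:0.4:1.6 v/v/v). Degradation followed by silica TLC (CHCl3/MeOH 10:1) and confirmed by reversed-phase HPLC.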
Series [9] has as its system CCRF-CEM. The experiment in a line: Selectivity ratio of IC50 for taxol-resistant human CCRF-CEM cells to IC50 for human CCRF-CEM cells. It is filed as functional. The procedure, abridged: as §2
Series [10] relates to CCRF-CEM. The experiment in a line: Cytotoxicity against taxol-resistant human CCRF-CEM cells after 72 hrs by XTT assay. It is filed as functional, cell-based. The procedure, abridged: as §4
Series [11] relates to NCI-H1299. The experiment in a line: Induction of DNA interstrand cross linking in 20 Gy irradiated human H1299 cells at 10 uM after 1 hr by comet assay. It is filed as functional. Put shortly:
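H1299 cells (2 × 10^5) plated and grown for 32 h at 37 °C in 5% CO2, then drug-treated for 1 h. Cells given 20 Gy irradiation and embedded in 1.2% low-melting agarose for a modified comet assay under subdued light. Tail moment scored in 100 cells. Cross-linking % = [1 − (TMdi−TMcu)/(TMci−TMcu)] × 100. Three experiments, mean ± SD.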

In series [12] the test system is HCT-116. As to the kind of experiment: Cytotoxicity against human HCT116 cells after 72 hrs by SRB assay. As to conditions: HCT-116, 72 h. It is filed as functional, cell-based. The procedure, abridged:
as §1

Series [13] has as its system U-87 MG. The experiment in a line: Antitumor activity in human U87 MG cells xenografted mouse at 100 mg/kg, iv administered in Q2D x 5 schedule. On the set-up: dose 100 mg/kg. The following applies: U-87MG ATCC. It is filed as functional, organism-based.
Series [14] is described as follows: Stability in rat plasma assessed as half life at 5 ug/mL by HPLC. It is filed as ADME, cell-free. The procedure, abridged: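 Rat plasma (100 µL, 5 µg/mL compound) deproteinised with acetonitrile (1:2), centrifuged at 10,000 g for 10 min and filtered. Analysed by HPLC on methanol:10 mM NaH2PO4 (60:40, pH 3.0) at 0.8 mL/min, UV 266 nm, quantified by peak area. Detection limit 20 ng/mL; n = 4.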

Series [15] deals with CCRF-CEM. As to the kind of experiment: Cytotoxicity against human CCRF-CEM cells after 72 hrs by XTT assay. It is filed as functional, cell-based. Put shortly:
as §4

The source made the active and inactive calls.

For `Cc1ccc(Nc2c3ccccc3nc3c(C)cccc23)cc1NC(=O)Nc1ccc(N(CCCl)CCCl)cc1`, the IC50 in [1] was determined as 240 nM; in series [3], 510 nM; in series [5], 128 nM; in series [10] it was 91.8 nM; in series [12] it was 437 nM; in series [15], 77.8 nM. Also, the “Ratio IC50” value in [2] came to 1.64; in series [9] it was 1.18. The Activity came to 15% in [4], 10% in series [7] and 39.2% in series [11]. Further, the result in series [6] and in series [13] was Active. The half-life in [8] is 55 days. Also, the half-life at 5 ug/mL in [14] was 2.26 days.

As usually defined, the IC50 is the midpoint of a concentration-inhibition curve. High values mean weaker potency, low ones greater potency. A word on the half-life: it is the time needed for the level to fall by half in the phase considered.
